Compound activity deposited in PubChem by The Scripps Research Institute Molecular Screening Center.
M1 PAM parental: nonselective activator or artifact in parental CHO-K1 calcium assay. activation, % at 3 µM. ATP EC20, Fluo-8 calcium fluorescence; 0% at ATP EC20, 100% at ATP max. 360,000 tested, 0.02% active;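 active = activation above the run cutoff, the mean activation of all test compounds plus 3 SD, cut at about 40% in these data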;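 also: peak over basal fluorescence ratio in a 140 s read after ATP addition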
CHO parental Ca: signal in parental CHO cells, OX1R antagonist counter-screen; inhibition, % at 5.6 µM; parental CHO-K1, ATP-induced calcium, Fluo-8 fluorescence; 330,000 tested, 0.63% active;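 active = inhibition above that plate's mean sample inhibition plus 3 SD, cut at about 26% in these data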;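 also: 0% = ATP-challenged DMSO wells and 100% = DMSO wells without ATP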
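Assay system – parental CHO cells · Reagent – ATP stimulus · Detection – intracellular calcium via Fluo-8 no-wash fluorescent dye · Evaluation – percent inhibition of ATP-evoked calcium rise, normalized to controls · Controls – ATP wells versus no-ATP DMSO wells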
OX1R antag-1: antagonists of human orexin 1 receptor (OX1R); O43613; OX1R-expressing cells, FRET antagonist read-out; inhibition, % at 6.6 µM; 330,000 tested, 1.8% active; AID 485270; in the data active = inhibition mostly above about 38%, no sharp cut-off; inactive = mostly below about 40%;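 also: 0% = agonist challenge alone and 100% = reference antagonist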
Target sequence (O43613 whole entry, looked up): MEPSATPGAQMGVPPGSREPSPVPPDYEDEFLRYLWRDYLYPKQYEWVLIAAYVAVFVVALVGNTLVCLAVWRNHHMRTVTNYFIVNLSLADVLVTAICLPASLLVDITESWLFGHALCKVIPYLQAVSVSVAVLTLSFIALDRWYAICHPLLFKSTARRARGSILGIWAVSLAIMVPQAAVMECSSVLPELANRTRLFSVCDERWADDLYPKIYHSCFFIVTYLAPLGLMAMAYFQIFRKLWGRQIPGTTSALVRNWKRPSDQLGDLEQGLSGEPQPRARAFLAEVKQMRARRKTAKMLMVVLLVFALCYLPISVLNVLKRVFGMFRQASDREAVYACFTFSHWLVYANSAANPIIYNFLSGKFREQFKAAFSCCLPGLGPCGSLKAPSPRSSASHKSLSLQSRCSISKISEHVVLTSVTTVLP
OX1R antag-2: antagonists of human orexin 1 receptor; O43613; CHO/OX1R cells, Fluo-8 calcium fluorescence, orexin A; inhibition, % at 5 µM; 330,000 tested, 0.43% active;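 active = inhibition above its plate's threshold, mean inhibition of all tested compounds on the plate plus 3 SD, cut at about 37% in these data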;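 also: 0% = orexin A challenge wells and 100% = SB-334867-A antagonist wells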
M1 ag parental: nonselective activator or artifact in parental CHO-K1 cells | Fluo-8 calcium fluorescence; scaled to maximal ATP response, vehicle zero | 360,000 tested, 0.48% active | AID 602248 | activation, % at 3 µM; in the data active = activation above about 15%;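 also: untransfected CHO-K1 host cells lacking M1 receptor as counterscreen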
CHO-K1 Ca antag: M1 antagonist counterscreen hit in parental CHO-K1 cells; ATP-induced calcium, Fluo-8 fluorescence; inhibition, % at 3 µM; 360,000 tested, 0.6% active; AID 602250;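 active = inhibition above a per-plate cutoff, the plate's mean sample inhibition plus 3 SD, cut at about 24% in these data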;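 also: 0% = DMSO plus EC80 ATP and 100% = DMSO alone without ATP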
OX1R Fluo8 conf: confirmation of human orexin 1 receptor antagonists. shares compounds with OX1R antag-2. CHO/OX1R cells, orexin A calcium Fluo-8 fluorescence. inhibition, % at 5 µM. 1,100 tested, 38% active; in the data active = inhibition above about 29%;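 also: 0% = agonist challenge alone and 100% = reference antagonist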
CHO Ca triplic: counter-screen for OX1R antagonists: effect in parental CHO cells; inhibition, % at 5.6 µM; AID 492965; shares compounds with OX1R antag-2; 1,100 tested, 9.3% active; parental CHO-K1, ATP-induced calcium, Fluo-8 fluorescence;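 active = inhibition above a per-plate limit, the mean inhibition of that plate's test compounds plus 3 SD, cut at about 25% in these data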;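 also: 0% = ATP challenge with DMSO and 100% = DMSO without ATP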
Numbers without * were called inactive; . = not tested or not shown. A selection: hits, their analogues and other compounds. The true share with any hit is near 2.9%.

SMILES | M1 PAM parental | CHO parental Ca | OX1R antag-1 | OX1R antag-2 | M1 ag parental | CHO-K1 Ca antag | OX1R Fluo8 conf | CHO Ca triplic
COc1ccc(NC(=S)N=Nc2c(O)[nH]c3ccccc23)cc1 | -2.1 | -11.7 | 34.4 | 3.0 | 0.8 | -4.7 | . | .
CCOC(=O)C(Cc1ccccc1)NC(=O)Cn1nnc(-c2ccccc2)n1 (stereo not drawn) | 4.9 | 13.2 | 25.4 | 29.2 | 5.3 | -1.2 | 51.9* | 17.4
O=S(=O)(NCCOCCNS(=O)(=O)c1ccccc1)c1ccccc1 | 2.5 | -9.6 | 8.4 | -4.6 | 0.6 | -7.4 | . | .
O=C(OCCc1cc2ccccc2c(=O)o1)c1ccccc1C(F)(F)F | 8.8 | -4.0 | 17.8 | 37.0 | 6.4 | -10.0 | 3.9 | 3.4
Cc1ccc2nc(SCC(=O)NCc3ccccc3)nc(=O)n2c1 | 2.1 | -28.2 | 21.3 | -31.1 | 0.7 | 4.7 | . | .
CN(C)c1nc(N)nc(CSc2nc3cc(Cl)ccc3o2)n1 | 5.2 | -9.0 | 22.4 | 42.8 | 1.3 | -13.1 | 27.1 | -2.6
CC(C)NC(=O)NC(=O)CSc1nnc(COc2ccccc2F)n1C(C)C1CC2CCC1C2 (stereo not drawn) | 2.2 | 69.7* | 0.2 | 4.9 | 0.5 | -42.2 | . | .
COc1cc(CN2CCN(CC3CC3)CC2CCO)cc(OC)c1 (stereo not drawn) | 4.7 | -16.0 | 8.7 | -25.7 | 0.6 | 1.3 | . | .
CCCCN(CCCNC(=O)c1ccc2c(c1)NC(=O)CN2C)c1ccccc1 | 17.4 | . | . | . | 0.6 | -11.9 | . | .
CC1(C)O[C@@H]2[C@H](O1)[C@@H](COS(=O)(=O)O)O[C@H]2n1cnc2c(N)ncnc21 | . | -1.1 | 0.3 | -8.1 | . | . | . | .
COC(=O)[C@@]1(C)[C@H]2C(=O)N(Cc3ccccc3)C(=O)[C@H]2[C@H]2CN=C(SCC(=O)c3ccccc3)N21 | 8.4 | -11.9 | -1.5 | -13.8 | 0.5 | -1.8 | . | .
Cc1cc2ccccn2c1C(=O)c1ccncc1 | 9.2 | 2.7 | 32.2* | 0.6 | 0.7 | -6.8 | . | .
O=C(Nc1ccc(F)c(Cl)c1)Nc1ccc(Cl)cn1 | 4.0 | -5.2 | 9.0 | -4.9 | 2.2 | 14.5 | . | .
Cc1ccnc(NS(=O)(=O)c2cc([N+](=O)[O-])ccc2C)c1 | -9.8 | -0.2 | 48.1 | 30.0 | -0.1 | 9.6 | 7.2 | 17.1
COc1ccc(CC(NC(C)=O)C(=O)NC2CCN(c3c(Cc4ccccc4)c(C)nc4ncnn34)CC2)c(OC)c1 (stereo not drawn) | 16.8 | -22.3 | 6.5 | -2.8 | 3.0 | -20.1 | . | .
CCC(C)(C)c1ccc(OCCCC[n+]2ccc(C)cc2)c(C(C)(C)CC)c1 | . | 24.3 | 19.5 | 27.4 | . | . | . | .
O=C1Nc2ccc(S(=O)(=O)NCCC3=CCCCC3)c3cccc1c23 | 17.4 | 18.8 | 60.5 | 34.3 | 9.2 | 1.2 | -1.7 | 0.9
O=c1cc(O)cc2n1CCC2 | -0.5 | . | . | . | -0.1 | 8.1 | . | .
Cc1cc(C(C)(C)C)oc1C(=O)N(CC(=O)NC1CCCC1)c1cccc(C(F)(F)F)c1 | 12.6 | -8.5 | 30.1 | 55.9* | 0.8 | -2.7 | 14.0 | -3.1
CC(=O)Nc1ccc(NC(=O)C(C)OC(=O)c2cc(S(=O)(=O)N3CCOCC3)ccc2Cl)cc1 (stereo not drawn) | 11.4 | -15.8 | 7.1 | -6.3 | 0.8 | -18.1 | . | .
CCCCn1c(=O)[nH]c2nc3cc(N)ccc3nc2c1=O | -7.5 | 36.1 | 38.8 | 60.6* | 24.4* | 20.5 | 34.7* | 28.6*
Fc1ccc(-c2ccc3c(c2)C2CC3CCN2)cc1 (stereo not drawn) | 5.5 | . | . | . | 4.6 | -2.1 | . | .
CC(C)c1ccc(NC(=O)CCc2ccccc2)cc1 | 3.1 | -1.2 | 2.1 | -19.2 | 0.3 | 1.2 | . | .
CC(C)(C)C#CCn1c(/C=[N+](\[O-])C2CCCCC2)nc2ccccc21 | 25.3 | -9.0 | 13.8 | -10.7 | -0.4 | -9.5 | . | .
NCCCC[C@H](N)c1nnc([C@H](CCC(=O)O)NC(=O)C2CCNCC2)o1 | 5.7 | 2.8 | 22.6 | -10.2 | 0.1 | -11.3 | . | .
SMILES | M1 PAM parental | CHO parental Ca | OX1R antag-1 | OX1R antag-2 | M1 ag parental | CHO-K1 Ca antag | OX1R Fluo8 conf | CHO Ca triplic
Cc1ccc(CNS(=O)(=O)c2ccccc2[N+](=O)[O-])cc1 | 15.9 | -11.6 | 6.1 | 4.0 | 1.5 | -10.1 | . | .
O=C(N/N=C/c1ccco1)c1cc(-c2ccc3ccccc3c2)n[nH]1 | 10.4 | -1.2 | 42.1 | 43.7* | 0.7 | -2.1 | 4.8 | -2.8
CNC(=S)N=Nc1c(O)[nH]c2ccccc12 | 15.4 | 1.4 | 17.0 | -14.9 | 0.7 | -9.9 | . | .
Cc1ccc(C)c(N(CC(=O)NC2CCCCC2)C(=O)CNC(=O)c2ccco2)c1 | 6.7 | -22.0 | 13.8 | -32.8 | 10.1 | -3.0 | . | .
Fc1ccc(C2=CC(c3ccc(Br)o3)n3ncnc3N2)cc1 (stereo not drawn) | 14.4 | 35.9 | 20.2 | 47.4 | 8.1 | 2.1 | 5.0 | 8.6
CCCCOc1ccc(S(=O)(=O)Nc2cc(OC)ccc2OC)cc1 | 12.4 | 16.7 | 14.9 | 50.9* | 7.3 | 7.6 | 2.6 | 5.1
Cn1c(/C=C/N2CCOCC2)c(C(=O)c2ccc(Br)cc2)c(=O)n(C)c1=O | 1.7 | -12.3 | 7.5 | -16.6 | -0.2 | 4.8 | . | .
COc1ccc(Cl)cc1Nc1nc(N)c2ccccc2n1 | 1.8 | 12.7 | 23.1 | -6.0 | 0.5 | 13.7 | . | .
COc1ccc(C(=O)NCC(=O)NCC(=O)OCc2ccc(Br)cc2)cc1 | 3.0 | -17.0 | 24.5 | -30.6 | 1.8 | -14.9 | . | .
CCn1nc(C(=O)Nc2cccc3ccccc23)c(Cl)c1Cl | 30.3 | -25.0 | 19.5 | 34.9 | 0.0 | -27.4 | -12.0 | -21.4
COc1ccc(/C=C2\CCc3c2nc2ccccc2c3C(=O)O)cc1OC | -1.9 | 6.6 | 75.2* | 0.3 | 3.2 | -4.8 | . | .
CCCCNC(=O)[C@@H]1CC=C[C@@H]2CCN(C3CC3)C(=O)[C@@H]21 | 5.4 | 6.0 | 36.2 | -3.6 | 0.5 | -8.3 | . | .
COc1ccc(NS(=O)(=O)c2ccc(OC)c(N(C)S(=O)(=O)c3ccc(Cl)cc3)c2)cc1 | -0.5 | 19.0 | 28.1 | 60.9* | 1.9 | 5.0 | 25.7 | 25.3*
COc1ccc(NC(=O)CN2CCN(c3ccc(Cl)cc3)CC2)c(OC)c1 | 42.2* | -66.0 | 0.8 | -31.6 | -0.2 | -20.8 | . | .
COC(=O)c1ccc(NC(=O)Nc2ccc(F)cc2)cc1 | 7.0 | 7.4 | 64.2 | 25.6 | 8.6 | 19.5 | . | .
CSc1nc(Cc2ccccc2)nc2ccccc12 | -5.1 | -10.8 | 17.7 | -17.4 | -0.7 | 24.0* | . | .
CCc1cccc(NS(=O)(=O)c2ccc3c(c2)NC(=O)C(C)S3)c1 (stereo not drawn) | -3.6 | 52.9* | 25.0 | 21.3 | 9.0 | -6.9 | . | .
